B1: tRNA (parent)
chain: GUUCCGUUGGCGUAAUGGUAACGCGUCUCCCUCCUAAGGAGAAGACUGCGGGUUCGAGUCCCGUACGGAACG

This sample holds only a part of the variants without activity. Some results are limits rather than exact numbers.

The variants in the data set derive from B1. Description: yeast fitness relative to wild type (ratio to wild type); higher = fitter; tRNA-Arg(CCU), competitive growth, 37 C, YPD. The method in brief:
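Variants of the tRNA-Arg(CCU) gene were chemically synthesised with a 3% per-site mutation rate across 69 sites and placed at the native genomic locus in Saccharomyces cerevisiae. Six parallel replicates of the pooled strains were competed in YPD at 37°C for 24 hours, and gene amplicons from the start and end populations were read by 100-nucleotide paired-end sequencing. Darwinian fitness relative to wild type was derived from changes in genotype frequencies. Genotypes required ≥ 100 starting reads, and estimates < 0.5 were set to 0.5.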
In the case of U32C A40U C55G, the yeast fitness worked out at 0.703.
Regarding U32G C33A U47A C62U C66G, the yeast fitness was at most 0.5.
Regarding U32C A43C G52A C55U C60A, the yeast fitness was at most 0.5.
Then C33G A40U A70G, with 0.545.
On to U32G C46A C66U, for which the yeast fitness came to 0.538.
For U32C C49G, the yeast fitness turned out to be 1.02.
The same measure for U32C C49A: 0.692.
For C33G A37G C46A C49U, the yeast fitness was at most 0.5.
As to U32C G39C G50C, the yeast fitness was at most 0.5.
On to U32C C46G U59C G63C G68C, for which the yeast fitness was at most 0.5.
Turning to C33A U54C C55G, the yeast fitness is at most 0.5.
In the case of U32C A45G A57U, the yeast fitness was at most 0.5.
For the variant U32C G56C, the yeast fitness was determined as 0.676.
The same measure for U32C A42U: 0.974.
For the variant U32G A42G C61U, the yeast fitness was at most 0.5.
Then U32C A43C, with 0.83; and U32G G39C C49U G52C, with at most 0.5.
In the case of C33A U35G C49U A65U, the yeast fitness is at most 0.5.
The same measure for U32G U59C C61A: at most 0.5.
As to U32G C33G C66U A69U, the yeast fitness was at most 0.5.
In the case of U32G G51A C55G, the yeast fitness is at most 0.5.
C33A C46U U59C G67A G68C: the yeast fitness was at most 0.5.
On to U32C C46G G52C G68C, for which the yeast fitness is at most 0.5.
The same measure for U32C A43G A45G: 0.608; for U32C G38C G50A A70G: at most 0.5; for C33G A42C C66G A70G: at most 0.5.
The same measure for U32G C62U: 0.625; for U32G C62A: 0.512.
Then U32C G38C G52C, with at most 0.5.
In the case of U32G G68C, the yeast fitness is 0.703.
Consider U32C U35C A40G, for which the yeast fitness is at most 0.5.
On to C33A A40G, for which the yeast fitness was 0.683.
With U32C C46A, the yeast fitness came out at 0.88.
In the case of U32C C34U G44C, the yeast fitness was at most 0.5.
The same measure for C33G A36G: 0.699; for U32C G38C G68C: at most 0.5; for U32G G39C G52C C61U: at most 0.5.
Consider U32G U35G A36C A37G C61G A70G, for which the yeast fitness is at most 0.5.
U32C C66A: the yeast fitness was found to be 0.702.
For U32G U35A G48A G63C A69G, the yeast fitness is 0.524.
Take U32C A42G G63A: the yeast fitness is 0.556.
The same measure for U32G C49G: 0.602.
U32C G67C: the yeast fitness worked out at 0.9.
As to C33A C34G G50A, the yeast fitness is 0.517.
Then U32G A40U U59A, with at most 0.5.
Then C33A G39C C49U U54A G68A, with at most 0.5.
On to U32C C34U, for which the yeast fitness is 0.788.
As to U32C U64A, the yeast fitness was determined as 0.789.
Take U32G G48C A65C: the yeast fitness came out at 0.574.
Regarding C33A A37U C62A A70C, the yeast fitness turned out to be 0.605.
With C33A C46G C60U, the yeast fitness amounted to 0.76.
For U32G A42G C46U G51A, the yeast fitness is at most 0.5.
As to C33G A36U A57C, the yeast fitness was at most 0.5.
Take C33G A37G A43C G58C: the yeast fitness was 0.547.
Take U32G C34U A57G: the yeast fitness came to 0.561.
As to U32C G48C C49U, the yeast fitness is 0.635.
Then U32C G44C, with 0.842.
For the variant U32C A43C C49U, the yeast fitness was determined as 0.648.
Regarding U32C A42U G51C, the yeast fitness is 0.533.
On to C33A A42C A45C U47G, for which the yeast fitness was 0.515.
For U32G A69C, the yeast fitness is 0.848.
Regarding C33G A42C C49G G58C C62G, the yeast fitness came out at 0.513.
In the case of U32G A45G U47C C49U A70U, the yeast fitness is at most 0.5.
On to C33A G58C C62G U64G, for which the yeast fitness was at most 0.5.
In the case of U32C C55U, the yeast fitness is 0.651.
Consider U32C C55A, for which the yeast fitness came out at 0.632.
Consider C33A A36C A43U C46G C62G A69U, for which the yeast fitness was at most 0.5.
Regarding U32G A57U, the yeast fitness was 0.527.
For the variant C33A A43G A45C C60A, the yeast fitness is 0.564.
In the case of U32C A45U G52A A70U, the yeast fitness is at most 0.5.
As for U32C A45U G67A, the yeast fitness is at most 0.5.
The same measure for U32C G63C: 0.759.
In the case of U32C A40U A69C, the yeast fitness turned out to be 0.747.
Then U32C G58A, with 0.798; and U32C C55U C62U, with 0.653; and U32C A45U C46G A69C, with at most 0.5.
Then U32G U35A G38C G51C C66U, with 0.579; and C33A A40U C55U C62U, with at most 0.5.
In the case of C33A A70U, the yeast fitness amounted to 0.655.
Turning to U32C C60G, the yeast fitness came to 0.552.
The same measure for C33A C34A: 0.621.
For C33A C34G, the yeast fitness was 0.755.
Turning to U32G C33U A36C G56U C66A, the yeast fitness is at most 0.5.
Then C33A C34G G50A A70U, with at most 0.5; and C33A U35A C62U, with 0.617.
For U32C G48A A70U, the yeast fitness came to 0.783.
The same measure for U32G C61U C66U: 0.577; for U32C A57G: 0.861; for U32G A45G A69U: 0.553.
For the variant U32C A40U A43G, the yeast fitness was found to be 0.684.
As to C33A G39C C49U U54A, the yeast fitness is at most 0.5.
For the variant U32G A40C, the yeast fitness was found to be 0.692.
On to U32G A40U, for which the yeast fitness was found to be 0.624.
Turning to C33A U35C C46U C49U G52C C61U C66U A69U, the yeast fitness amounted to 0.528.
U32G G56C: the yeast fitness is at most 0.5.
Turning to C33A C34U G52A A57G, the yeast fitness is at most 0.5.
For the variant U32G C61A, the yeast fitness was 0.535.
The same measure for U32C C55U A69C: 0.63; for U32G G56A G63C: at most 0.5.
Consider C33A A37G, for which the yeast fitness came to 0.531.
Take C33A A37C: the yeast fitness was at most 0.5.
Regarding C33A A45G A70U, the yeast fitness amounted to 0.638.
Consider U32G A42G G58A C61U A70G, for which the yeast fitness is at most 0.5.
The same measure for U32C U54C: 0.687; for C33A A36C C46G C62G A69U: at most 0.5; for U32C C33A: 0.628.
As to U32G G67C, the yeast fitness amounted to 0.59.
For the variant U32G C55A A57G, the yeast fitness was at most 0.5.
Turning to U32G C61U A69C, the yeast fitness is 0.746.
Turning to C33A C55G, the yeast fitness was found to be 0.564.
Regarding C33A A36U G63A, the yeast fitness was at most 0.5.
The same measure for U32C G41C U47C: 0.592; for U32C C49U G50C: 0.638.
Then U32C C49U A65C, with 0.793; and U32C C49U A65G, with 0.778.
Take U32C U35A U47C: the yeast fitness is at most 0.5.
Consider U32G G41C, for which the yeast fitness turned out to be 0.597.
Take C33G A40G C66G: the yeast fitness amounted to 0.698.
Regarding U32C G52A G58C, the yeast fitness is at most 0.5.
U32G G39C A43G G52C: the yeast fitness was 0.571.
The same measure for U32G U35A G38C C46G: at most 0.5; for C33A U35A A70C: at most 0.5.
Then C33A G39C G41C G44C A69C, with 0.577; and U32C C33U C62U A65G, with 0.58; and C33A C49U G52A A70C, with at most 0.5.
Then U32C C33U A42U A57G, with at most 0.5; and U32C G51A A70U, with 0.868; and U32C G58A C62U A69C, with 0.716.
For C33G A40U G56A, the yeast fitness is at most 0.5.
As for U32C A43C A65U, the yeast fitness amounted to 0.503.
Then U32G G50A, with 0.714; and C33A G38C C46A G58C, with 0.698; and U32G C33G A70G, with at most 0.5.
Then C33A A43C G50A A57U C60G, with at most 0.5; and C33G A37U A40C A69U, with 0.543.
Consider C33G A40C C62G, for which the yeast fitness was at most 0.5.
Turning to U32G C46U A69U, the yeast fitness turned out to be 0.602.
Consider U32C C34U A45U, for which the yeast fitness is 0.662.
Turning to U32C G48A, the yeast fitness amounted to 0.76.
The same measure for U32C G48C: 0.862.
For the variant U32C A43C A69G, the yeast fitness is at most 0.5.
Consider U32G A42C, for which the yeast fitness came to 0.62.
On to U32G A57C C62U, for which the yeast fitness was 0.555.
Turning to U32C G41C, the yeast fitness was 0.931.
The same measure for U32G C33U A37G A43C: at most 0.5; for U32C U35C C49G: 0.545.
On to C33A C61A C62U C66U, for which the yeast fitness was determined as 0.562.
Then U32G U35G A36C C61G A70G, with 0.583; and C33A G50A, with 0.545; and U32C A70U, with 0.935.
In the case of U32C A70C, the yeast fitness was 0.991.
As to C33A C34G C60A A70C, the yeast fitness is at most 0.5.
As for U32C G52C, the yeast fitness stood at 0.602.
On to C33A A36U C62U, for which the yeast fitness is at most 0.5.
On to U32C U47A, for which the yeast fitness was found to be 0.9.
Regarding U32C A43G A65C, the yeast fitness stood at 0.913.
U32G G39C C62G G68A: the yeast fitness is at most 0.5.
As for C33A A57G, the yeast fitness came out at 0.781.
Then C33A A57U, with 0.564; and C33A U54G A70C, with at most 0.5.
Turning to U32C A40U C55A G56C, the yeast fitness was at most 0.5.
U32G: the yeast fitness was found to be 0.664.
The same measure for U32G C33G G50A U53G A69G A70C: at most 0.5; for U32C C34U U53A C66U: at most 0.5.
Regarding U32G C61U C66U A69G, the yeast fitness was at most 0.5.
U32C G39U: the yeast fitness was determined as 0.911.
As for U32C G39A, the yeast fitness was determined as 0.928.
